Measured values taken from ChEMBL document CHEMBL1137220, “2-(2-(dimethylaminomethyl)phenoxy)-5-iodophenylamine: an improved serotonin transporter imaging agent” (J Med Chem, 2004).

What was measured:
[1] = molecular target: Sodium-dependent serotonin transporter (Homo sapiens, UniProt P31645); assay: Binding affinity for serotonin transporter expressed in […] cells; type: cell-based
Method in brief: (§1)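 Membranes from confluent pig kidney LLC-PK₁ cells stably expressing the respective transporter, homogenized and pelleted, 30–40 μg protein. Incubated with 0.4 nM [¹²⁵I]IPT or [¹²⁵I]IDAM and 8–10 competitor concentrations (10⁻¹⁰ to 10⁻⁵ M) in 50 mM Tris-HCl pH 7.4, 120 mM NaCl, 0.1% BSA, 1 h at room temperature. Nonspecific binding was defined with 10 μM CFT for IPT and 1 μM IDAM for IDAM. Filtration, gamma counting, nonlinear regression for Ki.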

[2] = molecular target: Sodium-dependent dopamine transporter (Homo sapiens, UniProt Q01959); assay: Binding affinity for dopamine transporter expressed in […] cells; type: cell-based; method in brief: as §1
Chain of Sodium-dependent dopamine transporter (Q01959 whole entry): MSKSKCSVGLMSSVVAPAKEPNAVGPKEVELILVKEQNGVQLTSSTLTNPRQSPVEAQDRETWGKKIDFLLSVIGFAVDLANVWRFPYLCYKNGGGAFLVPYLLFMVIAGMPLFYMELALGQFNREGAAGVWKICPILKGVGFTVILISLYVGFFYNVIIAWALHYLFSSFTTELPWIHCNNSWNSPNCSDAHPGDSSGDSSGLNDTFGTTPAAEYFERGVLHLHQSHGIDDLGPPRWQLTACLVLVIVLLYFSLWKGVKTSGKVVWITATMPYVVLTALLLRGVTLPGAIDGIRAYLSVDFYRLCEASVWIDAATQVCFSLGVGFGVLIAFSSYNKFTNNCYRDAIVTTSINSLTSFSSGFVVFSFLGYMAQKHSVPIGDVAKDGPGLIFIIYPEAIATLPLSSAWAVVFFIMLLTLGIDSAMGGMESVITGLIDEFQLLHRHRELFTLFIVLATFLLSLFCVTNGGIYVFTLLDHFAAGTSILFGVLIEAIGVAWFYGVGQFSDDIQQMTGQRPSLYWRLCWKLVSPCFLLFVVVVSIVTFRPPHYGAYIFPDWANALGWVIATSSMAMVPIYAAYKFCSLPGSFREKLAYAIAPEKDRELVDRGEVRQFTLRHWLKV

Chain of Sodium-dependent serotonin transporter (P31645 whole entry): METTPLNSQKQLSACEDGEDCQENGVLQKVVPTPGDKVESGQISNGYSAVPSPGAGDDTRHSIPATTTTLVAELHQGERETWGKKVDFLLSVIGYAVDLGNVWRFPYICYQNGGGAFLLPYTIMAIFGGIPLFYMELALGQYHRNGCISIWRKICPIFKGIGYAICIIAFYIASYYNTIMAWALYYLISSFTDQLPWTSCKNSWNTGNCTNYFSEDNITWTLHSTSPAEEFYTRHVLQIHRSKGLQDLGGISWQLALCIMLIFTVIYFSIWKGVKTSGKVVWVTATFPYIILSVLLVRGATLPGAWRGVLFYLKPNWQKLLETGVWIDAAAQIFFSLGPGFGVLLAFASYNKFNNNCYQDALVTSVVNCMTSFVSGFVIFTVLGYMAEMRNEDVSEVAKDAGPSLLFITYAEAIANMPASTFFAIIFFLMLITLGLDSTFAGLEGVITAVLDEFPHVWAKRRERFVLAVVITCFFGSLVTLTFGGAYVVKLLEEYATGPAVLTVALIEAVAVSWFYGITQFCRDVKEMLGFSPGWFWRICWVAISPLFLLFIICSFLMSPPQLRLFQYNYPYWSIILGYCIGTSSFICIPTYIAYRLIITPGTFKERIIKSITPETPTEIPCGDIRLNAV

SMILES | Ki [1] | Ki [2]
CN(C)Cc1ccccc1Cc1ccc(I)cc1N | 48.6 nM | > 1000 nM
CN(C)Cc1ccccc1Oc1ccc(I)cc1CO | 0.12 nM | > 1000 nM
CN(C)Cc1ccccc1Sc1ccc(C#N)cc1N [DASB] | – | > 1000 nM
CN(C)Cc1ccccc1Sc1ccc(I)cc1CO | 0.09 nM | > 1000 nM
CN(C)Cc1ccccc1Sc1ccc(I)cc1N | 0.01 nM | 840 nM
